Assay results taken from ChEMBL document CHEMBL4177770, “Discovery of MK-6169, a Potent Pan-Genotype Hepatitis C Virus NS5A Inhibitor with Optimized Activity against Common Resistance-Associated Substitutions” (J Med Chem, 2018).
Where a chain is given by its changes, count along the chain named.

Legend:
[1] = tested on: NS3 (Hepatitis C virus), A3EZJ3 [R155K,V36M]; test: Inhibition of NS3 R155K/V36M double mutant in HCV genotype 1a infected in HuH7 replicon cells assessed as decrease in viral replication after 3 days by RT-PCR method; type: cell-based; conditions: Hepatitis C virus subtype 1a
[2] = target: T1, Nonstructural protein 5A (Hepatitis C virus) (UniProt Q5L478); test: Inhibition of NS5A M28K mutant in HCV genotype 1a infected in HuH7 replicon cells assessed as decrease in viral replication after 3 days by RT-PCR method; type: cell-based; conditions: Hepatitis C virus subtype 1a
T1 sequence (whole entry): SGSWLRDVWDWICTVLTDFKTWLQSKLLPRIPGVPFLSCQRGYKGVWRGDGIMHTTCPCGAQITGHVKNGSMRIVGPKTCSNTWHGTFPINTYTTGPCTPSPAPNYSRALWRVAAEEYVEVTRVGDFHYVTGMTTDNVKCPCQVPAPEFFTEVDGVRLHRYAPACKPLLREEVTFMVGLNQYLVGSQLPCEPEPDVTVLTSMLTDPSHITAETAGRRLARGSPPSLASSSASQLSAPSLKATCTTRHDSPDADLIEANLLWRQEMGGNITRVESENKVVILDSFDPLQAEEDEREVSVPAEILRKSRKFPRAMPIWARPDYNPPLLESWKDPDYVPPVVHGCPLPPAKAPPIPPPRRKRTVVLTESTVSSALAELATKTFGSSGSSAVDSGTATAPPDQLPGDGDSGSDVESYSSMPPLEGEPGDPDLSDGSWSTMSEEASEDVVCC

[3] = Half life in Wistar Han rat at 2 mg/kg, iv by LC/MS method; type: ADME, organism-based; conditions: in vivo
Method in brief: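 Male Wistar Han rats, two per group, dosed IV at 2 mg/kg in 60% PEG200. Plasma was obtained by centrifuging the blood, and compound concentrations were measured by LC/MS.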

[4] = Drug level in Beagle dog at 5 mg/kg, po measured at 24 hrs by LC/MS method; type: ADME, organism-based, Canis lupus familiaris; conditions: in vivo, read-out: Drug uptake
Method in brief: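 Beagle dogs, two animals per dosing group. Oral dose was given in 10% TWEEN. Blood was collected and spun to plasma, and plasma compound levels were measured by LC/MS.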

[5] = Half life in Beagle dog at 1 mg/kg, iv by LC/MS method; type: ADME, organism-based, Canis lupus familiaris; conditions: in vivo
Method in brief: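 Beagle dogs, two animals per group, dosed IV at 1 mg/kg in 60% PEG200. Plasma was prepared from collected blood by centrifugation, and compound was quantified by LC/MS.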

[6] = tested on: Hepatitis C virus subtype 1a; test: Resistance ratio of EC90 for NS5A A92P mutant in HCV genotype 1a infected in HuH7 replicon cells to EC90 for NS5A in HCV genotype 1a infected in HuH7 replicon cells; type: cell-based
[7] = Resistance ratio of EC90 for NS5A in HCV genotype 3a infected in HuH7 replicon cells to EC90 for NS5A in HCV genotype 1a infected in HuH7 replicon cells; type: cell-based
[8] = target: T1, Nonstructural protein 5A (Hepatitis C virus); test: Inhibition of NS5A in HCV genotype 1a infected in HuH7 replicon cells assessed as decrease in viral replication after 3 days by RT-PCR method; type: cell-based; conditions: Hepatitis C virus subtype 1a
[9] = target: T1, Nonstructural protein 5A (Hepatitis C virus); test: Inhibition of NS5A M28T mutant in HCV genotype 1a infected in HuH7 replicon cells assessed as decrease in viral replication after 3 days by RT-PCR method; type: cell-based; conditions: Hepatitis C virus subtype 1a
[10] = Resistance ratio of EC90 for NS5A F28Y mutant in HCV genotype 2a infected in HuH7 replicon cells to EC90 for NS5A in HCV genotype 1a infected in HuH7 replicon cells; type: cell-based
[11] = tested on: NS3 (Hepatitis C virus), A3EZJ3 [R155K]; test: Inhibition of NS3 R155K mutant in HCV genotype 1a infected in HuH7 replicon cells assessed as decrease in viral replication after 3 days by RT-PCR method; type: cell-based; conditions: Hepatitis C virus subtype 1a
[12] = Resistance ratio of EC90 for NS5A A92T mutant in HCV genotype 1b infected in HuH7 replicon cells to EC90 for NS5A in HCV genotype 1a infected in HuH7 replicon cells; type: cell-based
[13] = tested on: NS3 (Hepatitis C virus), A3EZJ3 [A156T]; test: Inhibition of NS3 A156T mutant in HCV genotype 1b infected in HuH7 replicon cells assessed as decrease in viral replication after 3 days by RT-PCR method; type: cell-based; conditions: Hepatitis C virus subtype 1b
[14] = Resistance ratio of EC90 for NS5A L31M/Y93H double mutant in HCV genotype 1b infected in HuH7 replicon cells to EC90 for NS5A in HCV genotype 1a infected in HuH7 replicon cells; type: cell-based
[15] = target: T1, Nonstructural protein 5A (Hepatitis C virus); test: Inhibition of NS5A L30H mutant in HCV genotype 4a infected in HuH7 replicon cells assessed as decrease in viral replication after 3 days by RT-PCR method; type: cell-based; conditions: Hepatitis C virus subtype 4a
[16] = Resistance ratio of EC90 for NS5A L31V mutant in HCV genotype 4a infected in HuH7 replicon cells to EC90 for NS5A in HCV genotype 1a infected in HuH7 replicon cells; type: cell-based
[17] = target: T1, Nonstructural protein 5A (Hepatitis C virus); test: Inhibition of NS5A F28L mutant in HCV genotype 2a infected in HuH7 replicon cells assessed as decrease in viral replication after 3 days by RT-PCR method; type: cell-based; conditions: Hepatitis C virus subtype 2a
[18] = tested on: T2, Nonstructural protein 5A (Hepatitis C virus), Q5L478 [Y93N]; test: Inhibition of NS5A Y93N mutant in HCV genotype 1a infected in HuH7 replicon cells assessed as decrease in viral replication after 3 days by RT-PCR method; type: cell-based; conditions: Hepatitis C virus subtype 1a
T2 sequence (whole entry): T1 sequence (whole entry) with Y93N

[19] = target: T1, Nonstructural protein 5A (Hepatitis C virus); test: Inhibition of NS5A L31M mutant in HCV genotype 1b infected in HuH7 replicon cells assessed as decrease in viral replication after 3 days by RT-PCR method; type: cell-based; conditions: Hepatitis C virus subtype 1b
[20] = tested on: Hepatitis C virus subtype 1a; test: Resistance ratio of EC90 for NS5A L31M/Y93C double mutant in HCV genotype 1a infected in HuH7 replicon cells to EC90 for NS5A in HCV genotype 1a infected in HuH7 replicon cells; type: cell-based
[21] = Resistance ratio of EC90 for NS5A L31M mutant in HCV genotype 2a infected in HuH7 replicon cells to EC90 for NS5A in HCV genotype 1a infected in HuH7 replicon cells; type: cell-based

COC(=O)N[C@H](C(=O)N1CCC[C@H]1c1ncc(-c2cc(F)c3c(c2)O[C@@H](c2ccc(C4CC4)s2)n2c-3cc3cc(-c4cnc([C@@H]5CCCN5C(=O)[C@@H](NC(=O)OC)[C@@H]5CCOC(C)(C)C5)[nH]4)ccc32)[nH]1)C(C)C gave an EC90 [1] of 2.5 pM, an EC90 [2] of 420 pM and a half-life [3] of 5.4 h. For the same compound, the concentration at 24 h [4] was 29 nM, the half-life [5] was 5.8 h and the Ratio [6] was under 1. The Ratio [7] was 2, the EC90 [8] was 4.2 pM and the EC90 [9] was 2 pM. The Ratio [10] was 16, the EC90 [11] was 1.9 pM and the Ratio [12] was 1. For the same compound, the EC90 [13] was 4 pM, the Ratio [14] was 45 and the EC90 [15] was 72 pM. The Ratio [16] was 2, the EC90 [17] was 0.5 pM and the EC90 [18] was 69 pM. For the same compound, the EC90 [19] was 1.6 pM, the Ratio [20] was 43 and the Ratio [21] was 6.
